Values after ≈ are worked out from the molar mass of the structure shown.
Key:
[1] = Cytotoxicity against human IMR90 cells after 24 hrs by MTT assay; assay type: cell-based, IMR-90; details: read-out: ID50
Method in brief: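 IMR-90 embryonic fibroblasts (ATCC) were grown in DMEM with 10% FCS and 1% glutamine at 37 °C, 5% CO2. Cells were plated at 4 or 8×10^3/well and attached overnight. They were treated 24 h, in duplicate, with compounds from methanol stocks diluted in medium, with a methanol blank. MTT (5 mg/mL stock) was added for 4 h, formazan dissolved in DMSO, and read at 550 nm.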

[2] = Cytotoxicity against HUVEC after 24 hrs by MTT assay; assay type: cell-based; details: human, read-out: ID50
Method in brief: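 Primary HUVEC from newborns, grown in DMEM/medium 199 with 20% FCS, 10 mM HEPES, heparin and ECGS at 37 °C, 5% CO2. Cells were seeded at 4 or 8×10^3/well and attached overnight. Compounds were added from methanol solutions diluted in medium, with a methanol blank, for 24 h in duplicate. MTT (5 mg/mL stock) was added for 4 h, formazan dissolved in DMSO, and A550 read.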

HT-1080 = assay: Cytotoxicity against human HT1080 cells after 24 hrs by MTT assay; assay type: functional; details: HT-1080, 24 h, read-out: ID50 (the source's name)
Method in brief: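 HT-1080 cells (ATCC) were kept in DMEM with 10% FCS, 1% glutamine and 1% vitamins at 37 °C, 5% CO2. Cells were seeded at 4 or 8×10^3/well and attached overnight, then exposed for 24 h in duplicate to methanol-dissolved compounds diluted in medium, with a methanol blank. MTT (5 mg/mL stock) was given for 4 h, formazan solubilized in DMSO, and absorbance read at 550 nm.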

[3] = Cytotoxicity against human Hs 578T cells after 24 hrs by MTT assay; assay type: functional; details: read-out: ID50 (the source's name)
Method in brief: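 Hs578T cells (ATCC) were maintained in DMEM with 10% FCS, 1% glutamine and 10 μg/mL insulin. Cells were seeded at 4 or 8×10^3/well and allowed to adhere overnight at 37 °C. They were exposed 24 h, in duplicate, to compounds in methanol diluted with medium, with a methanol blank. MTT (5 mg/mL stock) was added for 4 h, formazan dissolved in DMSO, and A550 measured.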

[4] = Cytotoxicity against human U87MG cells after 24 hrs by MTT assay; assay type: functional, U-87MG ATCC; details: U-87 MG, read-out: ID50 (the source's name)
Method in brief: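 U87-MG glioblastoma cells (ATCC) were grown in MEM with 10% FCS, 1% sodium pyruvate and 1% nonessential amino acids. Cells were seeded at 4 or 8×10^3/well and adhered overnight at 37 °C. They were exposed 24 h, in duplicate, to methanol-dissolved compounds diluted in medium, with a methanol blank. MTT (5 mg/mL stock) was added for 4 h, formazan dissolved in DMSO, and absorbance read at 550 nm.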

MDA-MB-231 = assay: Cytotoxicity against human MDA-MB-231 cells after 24 hrs by MTT assay; assay type: functional; details: MDA-MB-231, 24 h, read-out: ID50 (the source's name)
Method in brief: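 MDA-MB-231 cells (ATCC) were cultured in Leibovitz's L-15 with 10% FCS. Cells were seeded at 4 or 8×10^3/well and attached overnight at 37 °C. Compounds dissolved in methanol and diluted in medium were added for 24 h in duplicate, with a methanol blank. MTT (5 mg/mL stock) was added for 4 h, formazan taken up in DMSO, and A550 recorded.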

CC(=O)O[C@H]1C[C@@H](C)[C@H](C=O)[C@]2(O)[C@@H]1C(C)(C)C[C@@]2(C)C=O
CC50 at 24 h [1]: 10 µg/mL (≈ 32.2 µM)
CC50 at 24 h [2]: 5 µg/mL (≈ 16.1 µM)
IC50 (HT-1080): 5 µg/mL (≈ 16.1 µM)
IC50 [3]: 1 µg/mL (≈ 3.22 µM)
IC50 [4]: 1 µg/mL (≈ 3.22 µM)
IC50 (MDA-MB-231): 0.1 µg/mL (≈ 0.322 µM)

CC(=O)O[C@H]1C[C@@H](C)[C@H](C(=O)O)[C@@]2(O)[C@@H]1C(C)(C)C[C@]2(C)C=O
CC50 at 24 h [1]: > 10 µg/mL
CC50 at 24 h [2]: > 10 µg/mL
IC50 (HT-1080): > 10 µg/mL
IC50 [3]: > 10 µg/mL
IC50 [4]: > 10 µg/mL
IC50 (MDA-MB-231): > 10 µg/mL

CC(=O)O[C@H]1C[C@@H](C)[C@@H]2[C@H](O)OC[C@@]3(C)CC(C)(C)[C@H]1[C@]23O
CC50 at 24 h [1]: > 10 µg/mL
CC50 at 24 h [2]: > 10 µg/mL
IC50 (HT-1080): > 10 µg/mL
IC50 [3]: > 10 µg/mL
IC50 [4]: > 10 µg/mL
IC50 (MDA-MB-231): > 10 µg/mL

CC(=O)O[C@H]1C[C@@H](C)[C@@H]2COC[C@@]3(C)CC(C)(C)[C@H]1[C@]23O
CC50 at 24 h [1]: > 10 µg/mL
CC50 at 24 h [2]: > 10 µg/mL
IC50 (HT-1080): > 10 µg/mL
IC50 [3]: > 10 µg/mL
IC50 [4]: > 10 µg/mL
IC50 (MDA-MB-231): > 10 µg/mL

C=CC1=C(/C(=C\C)CO)[C@@](C)(CO)CC1(C)C [SECOBOTRYTRIENDIOL]
CC50 at 24 h [1]: > 10 µg/mL
CC50 at 24 h [2]: > 10 µg/mL
IC50 (HT-1080): > 10 µg/mL
IC50 [3]: > 10 µg/mL
IC50 [4]: > 10 µg/mL
IC50 (MDA-MB-231): > 10 µg/mL

CC(=O)O[C@H]1C[C@@H](C)[C@H](CO)C2=C1C(C)(C)C[C@]2(C)CO
CC50 at 24 h [1]: > 10 µg/mL
CC50 at 24 h [2]: > 10 µg/mL
IC50 (HT-1080): > 10 µg/mL
IC50 [3]: > 10 µg/mL
IC50 [4]: > 10 µg/mL
IC50 (MDA-MB-231): > 10 µg/mL

CC(=O)O[C@H]1C[C@@H](C)C(C=O)=C2[C@@H]1C(C)(C)C[C@]2(C)C=O [BOTRYENEDIAL]
CC50 at 24 h [1]: > 10 µg/mL
CC50 at 24 h [2]: 10 µg/mL (≈ 34.2 µM)
IC50 (HT-1080): 10 µg/mL (≈ 34.2 µM)
IC50 [3]: 10 µg/mL (≈ 34.2 µM)
IC50 [4]: 10 µg/mL (≈ 34.2 µM)
IC50 (MDA-MB-231): 10 µg/mL (≈ 34.2 µM)

Cc1ccc2c(c1CO)[C@@](C)(CO)C[C@@]2(C)CO
CC50 at 24 h [1]: > 10 µg/mL
CC50 at 24 h [2]: > 10 µg/mL
IC50 (HT-1080): > 10 µg/mL
IC50 [3]: > 10 µg/mL
IC50 [4]: > 10 µg/mL
IC50 (MDA-MB-231): > 10 µg/mL

COC(=O)[C@@]1(C)CC(C)(C)[C@@H]2[C@@H](O)C[C@@H](C)[C@H](C=O)[C@@]21O [METHYL BOTRYALOATE]
CC50 at 24 h [1]: > 10 µg/mL
CC50 at 24 h [2]: > 10 µg/mL
IC50 (HT-1080): > 10 µg/mL
IC50 [3]: > 10 µg/mL
IC50 [4]: > 10 µg/mL
IC50 (MDA-MB-231): > 10 µg/mL

CC(=O)O[C@H]1C[C@@H](C)[C@H](C(=O)O)[C@@]2(O)[C@@H]1C(C)(C)C[C@]2(C)CO [BOTRYOLOIC ACID]
CC50 at 24 h [1]: > 10 µg/mL
CC50 at 24 h [2]: > 10 µg/mL
IC50 (HT-1080): > 10 µg/mL
IC50 [3]: > 10 µg/mL
IC50 [4]: > 10 µg/mL
IC50 (MDA-MB-231): > 10 µg/mL

Cc1ccc2c(c1C=O)[C@@](C)(C=O)CC2(C)C
CC50 at 24 h [1]: 10 µg/mL (≈ 43.4 µM)
CC50 at 24 h [2]: 5 µg/mL (≈ 21.7 µM)
IC50 (HT-1080): 1 µg/mL (≈ 4.34 µM)
IC50 [3]: 1 µg/mL (≈ 4.34 µM)
IC50 [4]: 5 µg/mL (≈ 21.7 µM)
IC50 (MDA-MB-231): 10 µg/mL (≈ 43.4 µM)

CC(=O)O[C@H]1C[C@@H](C)[C@H](C(=O)O)[C@@]2(O)[C@@H]1C(C)(C)C[C@]2(C)C(=O)O [BOTRYDIOIC ACID]
CC50 at 24 h [1]: > 10 µg/mL
CC50 at 24 h [2]: > 10 µg/mL
IC50 (HT-1080): > 10 µg/mL
IC50 [3]: > 10 µg/mL
IC50 [4]: > 10 µg/mL
IC50 (MDA-MB-231): > 10 µg/mL

CC(=O)O[C@H]1C[C@@H](C)C(C=O)=C2[C@@H]1C(C)(C)C[C@]2(C)CO [BOTRYENALOL]
CC50 at 24 h [1]: > 10 µg/mL
CC50 at 24 h [2]: > 10 µg/mL
IC50 (HT-1080): > 10 µg/mL
IC50 [3]: > 10 µg/mL
IC50 [4]: > 10 µg/mL
IC50 (MDA-MB-231): > 10 µg/mL
